ChEMBL document CHEMBL3994675, “Carbamylmethyl Mercaptoacetate Thioether: A Novel Scaffold for the Development of L1 Metallo-β-lactamase Inhibitors” (ACS Med Chem Lett, 2017)

Assays:
[1] = Chemical stability in pH 9 Tris buffer after 4 days by UV-Visible spectral analysis; assay type: physicochemical; conditions: pH 9, 96 h
Summary of the method: (§1)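 Compounds incubated in aqueous solution at pH 5.0, 7.0 and 9.0 for 4 days; stability followed by UV-vis spectra.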

[2] = Inhibition of ImiS (unknown origin) expressed in Escherichia coli BL21(DE3) at 100 uM using imipenem as substrate preincubated for 3 to 60 mins followed by substrate addition by UV-Visible spectrophotometric method relative to control; conditions: TDE = time-dependent effect
Summary of the method: (§2)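 Purified enzyme preincubated with 100 μM inhibitor in its enzyme-specific buffer, then substrate added: 50 μM cefazolin for IMP-1 and L1, 40 μM imipenem for ImiS. Hydrolysis followed by UV-vis spectrophotometry. Preincubation times of 3–60 min were tested. % inhibition = activity without inhibitor (100%) minus residual activity.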

[3] = Inhibition of IMP1 (unknown origin) expressed in Escherichia coli BL21(DE3) at 100 uM using cefazolin as substrate preincubated for 30 mins followed by substrate addition by UV-Visible spectrophotometric method relative to control; summary of the method: as §2
[4] = Inhibition of L1 (unknown origin) expressed in Escherichia coli BL21(DE3) at 100 uM using cefazolin as substrate preincubated for 30 mins followed by substrate addition by UV-Visible spectrophotometric method relative to control; summary of the method: as §2
[5] = Inhibition of L1 (unknown origin) expressed in Escherichia coli DH10B harboring pBC SK(+)-L1 assessed as potentiation of cefazolin-induced antibacterial activity by measuring cefazolin MIC at 1024 ug/ml after 12 hrs macrodilution broth method
Summary of the method: (§3)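 Cefazolin MICs were read for E. coli DH10B carrying pBC SK(+)-L1 across a series of inhibitor concentrations. Cefazolin alone (no inhibitor) on the same strain served as the reference MIC. E. coli not expressing L1 was tested alongside as the susceptible comparator.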

[6] = Inhibition of L1 (unknown origin) expressed in Escherichia coli BL21(DE3) using cefazolin as substrate by ITC
Summary of the method: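 Isothermal titration calorimetry at 25 °C with 5 nM L1, 160 μM cefazolin and inhibitor at 0–100 μM; hydrolysis progress monitored as heat flow. Rates from runs at different substrate concentrations plotted against substrate concentration at 0, 50 and 100 μM inhibitor.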

[7] = Inhibition of L1 (unknown origin) expressed in Escherichia coli BL21(DE3) at 100 uM using cefazolin as substrate preincubated for 3 to 60 mins followed by substrate addition by UV-Visible spectrophotometric method relative to control; conditions: TDE = time-dependent effect; summary of the method: as §2
Escherichia coli [8] = assay: Growth inhibition of Escherichia coli DH10B at 1024 ug/ml after 12 hrs macrodilution broth method; design: species or system K-12 substr. DH10B
Summary of the method: (§4)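 Cefazolin MIC determined for E. coli DH10B carrying pBC SK(+)-L1 and for E. coli not expressing L1, with and without compound.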

[9] = Inhibition of IMP1 (unknown origin) expressed in Escherichia coli BL21(DE3) at 100 uM using cefazolin as substrate preincubated for 3 to 60 mins followed by substrate addition by UV-Visible spectrophotometric method; conditions: TDE = time-dependent effect; summary of the method: as §2
[10] = Inhibition of L1 (unknown origin) expressed in Escherichia coli BL21(DE3) using cefazolin as substrate preincubated for 30 mins followed by substrate addition by UV-Visible spectrophotometric method
Summary of the method: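 L1 IC50 measured in 30 mM Tris, pH 8.5, with cefazolin as substrate and inhibitor at 0.1–20 μM. Run in triplicate; mean ± SD reported.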

[11] = Chemical stability in pH 5 Tris buffer after 4 days by UV-Visible spectral analysis; assay type: physicochemical; conditions: pH 5, 96 h; summary of the method: as §1
[12] = Inhibition of ImiS (unknown origin) expressed in Escherichia coli BL21(DE3) at 100 uM using imipenem as substrate preincubated for 30 mins followed by substrate addition by UV-Visible spectrophotometric method relative to control; summary of the method: as §2
[13] = Chemical stability in pH 7 Tris buffer after 4 days by UV-Visible spectral analysis; assay type: physicochemical; conditions: pH 7, 96 h; summary of the method: as §1
Escherichia coli [14] = assay: Growth inhibition of Escherichia coli DH10B harboring pBC SK(+)-L1 at 1024 ug/ml after 12 hrs macrodilution broth method; design: species or system K-12 substr. DH10B; summary of the method: as §4
L929 = assay: Cytotoxicity against mouse L929 cells assessed as reduction in cell viability up to 400 uM after 48 hrs by CCK assay; assay type: cell-based; conditions: l929, 48 h
Summary of the method: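 L-929 mouse fibroblasts exposed to compound at 12.5, 25, 50, 100, 200 and 400 μM working concentrations; cell viability measured.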

[15] = Mixed-type inhibition of L1 (unknown origin) expressed in Escherichia coli BL21(DE3) using varying levels of cefazolin as substrate preincubated for 30 mins followed by substrate addition by Michaelis-Menten plot analysis
[16] = Inhibition of L1 (unknown origin) expressed in Escherichia coli DH10B harboring pBC SK(+)-L1 assessed as potentiation of cefazolin-induced antibacterial activity by measuring cefazolin MIC at 512 ug/ml after 12 hrs macrodilution broth method; summary of the method: as §3
[17] = Inhibition of L1 (unknown origin) expressed in Escherichia coli DH10B harboring pBC SK(+)-L1 assessed as potentiation of cefazolin-induced antibacterial activity by measuring fold reduction in cefazolin MIC at 1024 ug/ml after 12 hrs macrodilution broth method relative to cefazolin alone; summary of the method: as §3
[18] = Inhibition of L1 (unknown origin) expressed in Escherichia coli DH10B harboring pBC SK(+)-L1 assessed as potentiation of cefazolin-induced antibacterial activity by measuring cefazolin MIC at 128 ug/ml after 12 hrs macrodilution broth method; summary of the method: as §3
[19] = Inhibition of L1 (unknown origin) expressed in Escherichia coli DH10B harboring pBC SK(+)-L1 assessed as potentiation of cefazolin-induced antibacterial activity by measuring cefazolin MIC at 16 ug/ml after 12 hrs macrodilution broth method; summary of the method: as §3
[20] = Inhibition of L1 (unknown origin) expressed in Escherichia coli DH10B harboring pBC SK(+)-L1 assessed as potentiation of cefazolin-induced antibacterial activity by measuring cefazolin MIC at 64 ug/ml after 12 hrs macrodilution broth method; summary of the method: as §3
[21] = Inhibition of L1 (unknown origin) expressed in Escherichia coli DH10B harboring pBC SK(+)-L1 assessed as potentiation of cefazolin-induced antibacterial activity by measuring cefazolin MIC at 8 ug/ml after 12 hrs macrodilution broth method; summary of the method: as §3
[22] = Inhibition of L1 (unknown origin) expressed in Escherichia coli DH10B harboring pBC SK(+)-L1 assessed as potentiation of cefazolin-induced antibacterial activity by measuring cefazolin MIC at 4 ug/ml after 12 hrs macrodilution broth method; summary of the method: as §3
[23] = Inhibition of L1 (unknown origin) expressed in Escherichia coli DH10B harboring pBC SK(+)-L1 assessed as potentiation of cefazolin-induced antibacterial activity by measuring cefazolin MIC at 32 ug/ml after 12 hrs macrodilution broth method; summary of the method: as §3
[24] = Inhibition of L1 (unknown origin) expressed in Escherichia coli DH10B harboring pBC SK(+)-L1 assessed as potentiation of cefazolin-induced antibacterial activity by measuring cefazolin MIC at 256 ug/ml after 12 hrs macrodilution broth method; summary of the method: as §3

SMILES | Stability [1] | inhibition [2] | inhibition [3] [%] | inhibition [4] [%] | MIC [5] [µg/mL] | inhibition [7] | growth inhibition (GI) (Escherichia coli [8]) | inhibition [9] | IC50 [10] [nM] | Stability [11] | inhibition [12] [%] | Stability [13] | growth inhibition (GI) (Escherichia coli [14]) | Ki [15] [nM] | MIC [16] [µg/mL] | fold change (FC) [17] | MIC [18] [µg/mL] | MIC [19] [µg/mL] | MIC [20] [µg/mL] | MIC [21] [µg/mL] | other results
Cc1ccc(NC(=O)CSCC(=O)[O-])cc1.[K+] | Stable | Tde | 37 | 97 | 16 | Tde | Non-Toxic | Tde | 410 | Stable | 52 | Stable | Non-Toxic | – | – | – | – | – | – | – | inhibition [6]: Dose-dependent effect; inhibition [10]: Dose-dependent effect; Activity (L929): Non-Toxic
O=C([O-])CSCC(=O)Nc1ccccc1Cl.[K+] | Unstable | Tde | 53 | 80 | 16 | Tde | Non-Toxic | Tde | 1040 | Unstable | 39 | Unstable | Non-Toxic | – | – | – | – | – | – | – | –
CCc1ccccc1NC(=O)CSCC(=O)[O-].[K+] | – | Tde | 80 | 92 | 16 | Tde | Non-Toxic | Tde | 590 | – | 21 | – | Non-Toxic | 3700 | – | – | – | – | – | – | –
O=C([O-])CSCC(=O)Nc1cccc(Cl)c1.[K+] | – | Tde | 48 | 79 | 16 | Tde | Non-Toxic | Tde | 2010 | – | 34 | – | Non-Toxic | 31800 | – | – | – | – | – | – | –
CCCCc1ccc(NC(=O)CSCC(=O)[O-])cc1.[K+] | – | Tde | 64 | 97 | 2 | Tde | Non-Toxic | Tde | 430 | – | 29 | – | Non-Toxic | – | 8 | 8 | 16 | 16 | 16 | 16 | MIC [22]: 16 µg/mL; MIC [23]: 16 µg/mL; MIC [24]: 8 µg/mL
O=C([O-])CSCC(=O)Nc1ccc([N+](=O)[O-])cc1.[K+] | – | Tde | 45 | 71 | 2 | Tde | Non-Toxic | Tde | > 20000 | – | 85 | – | Non-Toxic | – | 8 | 8 | 8 | 16 | 16 | 16 | MIC [22]: 16 µg/mL; MIC [23]: 16 µg/mL; MIC [24]: 8 µg/mL
